Most compounds without a hit are left out; they make up all but 3.1% or so of the library.
KCNQ1 block = inhibitors of human KCNQ1 potassium channel. 1.3% of 310,000 active. B-score at 10 µM. CHO-K1 KCNQ1, FluxOR thallium flux fluorescence; stronger effect = higher value. AID 2642;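 active means compounds whose thallium flux B-score, printed positive for inhibition, exceeds three library SD while starting fluorescence stays within three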;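 further: channel opened by potassium depolarization with thallium stimulus after 20 min compound exposure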
KCNK9 inh = human KCNK9 channel inhibition. Q9NPC2. HEK293 KCNK9, FluxOR thallium flux fluorescence; stronger effect = lower value. 1.2% of 310,000 active. AID 488922. B-score at 10 µM;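 active means ratio B-score over 3 SD below the library mean, with starting fluorescence within 5 SD of its mean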;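 further: negative B-score means less thallium flux so channel inhibition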
Target sequence (Q9NPC2 whole entry, looked up): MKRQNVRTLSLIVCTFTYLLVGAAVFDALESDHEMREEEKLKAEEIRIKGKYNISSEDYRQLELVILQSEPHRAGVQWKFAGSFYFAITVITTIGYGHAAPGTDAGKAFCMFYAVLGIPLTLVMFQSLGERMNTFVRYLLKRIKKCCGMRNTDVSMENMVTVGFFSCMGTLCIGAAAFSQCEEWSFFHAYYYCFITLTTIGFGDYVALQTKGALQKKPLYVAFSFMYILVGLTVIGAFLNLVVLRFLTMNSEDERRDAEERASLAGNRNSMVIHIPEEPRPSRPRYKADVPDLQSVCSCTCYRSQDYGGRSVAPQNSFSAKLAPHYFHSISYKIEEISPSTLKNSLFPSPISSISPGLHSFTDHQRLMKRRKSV
KCNK3 inh = human KCNK3 channel inhibition, primary screen | CHO-KCNK3 thallium flux, FluxOR fluorescence; stronger effect = lower value | B-score at 10 µM | 0.84% of 340,000 active | AID 602410;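 active means B-score under library mean minus 4 SD, starting fluorescence ratio at most library mean plus 5 SD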;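 further: more negative B-score means stronger inhibition of thallium flux through KCNK3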
hERG protect = shields human hERG channel from block by proarrhythmic agents; 0.51% of 310,000 active; Q12809; activation (rescue from dofetilide block), less the hit threshold, % at 10 µM; CHO-hERG, FluxOR thallium flux, dofetilide IC70 present;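 active means activation above the mean of controls blocked by dofetilide plus 5 SD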;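 further: thallium influx through hERG after potassium depolarization seen as dye fluorescence rise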
KCNQ1 pot = human KCNQ1 channel potentiation or activation; P51787; AID 2648; 0.35% of 310,000 active; B-score at 10 µM; CHO-K1 KCNQ1, thallium flux FluxOR fluorescence; stronger effect = higher value;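 active means fluorescence ratio B-score, a plate-corrected score, at least three library SD, with initial intensity B-score within 5 SD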
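Doses: Single concentration per compound, DMSO matched to controls | Test system: KCNQ1-transfected CHO-K1 cells | Timing: 90 min dye loading and 20 min compound exposure, both at room temperature | Measured by: Kinetic FluxOR thallium fluorescence, 10-s 1-Hz baseline, 110-s post-stimulus read | Medium: Assay buffer with matched DMSO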
KCNK9 block conf = confirmation of human KCNK9 potassium channel inhibitors; shares compounds with KCNK9 inh; HEK293 KCNK9 cells, FluxOR thallium flux fluorescence; inhibition, % at 10 µM; 43% of 4,900 active;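 active means thallium signal inhibited by more than 5 SD of the compound-free buffer control wells, on both duplicate plates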;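 further: 0% = assay buffer control wells without compound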
Kir2-1 spec = mouse Kir2.1 off-target activity of KCNK9 modulators | inhibition, % at 10 µM | 4% of 4,900 active | Kir2.1 cells, FluxOR thallium flux fluorescence | shares compounds with KCNK9 inh;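 active means thallium signal drop more than 5 SD beyond the mean of the no-compound control wells, seen in both duplicate plates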;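 further: signal is fluorescence rise after thallium addition divided by baseline fluorescence; plate controls were assay buffer only for no effect and full block by chlorpromazine control for full effect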
KCNK9 uninduced = non-induced cell nonspecific activity of KCNK9 modulators; shares compounds with KCNK9 inh; non-induced KCNK9-HEK293, FluxOR thallium flux; inhibition, % at 10 µM; 40% of 4,900 active; AID 492997;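 active means thallium signal drop beyond 5 SD of the untreated control mean, on both duplicate plates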;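 further: plate controls were buffer only IC0 wells for no effect and SID17386958 at its maximal inhibitory level for full effect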
The depositor's hits bear a star; i = inactive; nt = no result shown.

SMILES | KCNQ1 block | KCNK9 inh | KCNK3 inh | hERG protect | KCNQ1 pot | KCNK9 block conf | Kir2-1 spec | KCNK9 uninduced
CCc1ccc(NSc2ccccc2[N+](=O)[O-])cc1 | i | -8.8* | i | -7 | i | 42%* | i | 28%*
Cc1ccc(-n2nc3c(=O)n(C(C)C(=O)NCCC4=CCCCC4)nc(C)c3c2C)cc1 (stereo unspecified) | i | i | i | -12 | i | nt | nt | nt
Cc1cccc(Oc2ccc(S(=O)(=O)N3CCCCC3)cc2N)c1 | i | -10* | i | -23 | i | 50%* | i | 31%*
CN(CC1CCN(CCc2cccc(C(F)(F)F)c2)CC1)C(=O)c1ccc(F)cc1 | i | i | i | -2 | i | i | i | i
Cn1cnnc1SCC(=O)Nc1ncc([N+](=O)[O-])s1 | nt | nt | i | nt | nt | nt | nt | nt
CC1=NNC(=O)/C1=C\c1cn(-c2ccccc2)nc1-c1ccc(Cl)cc1 | i | i | i | -8 | i | i | i | i
CCCCCC1=C(C(=O)OC)C(C(=O)OCC)N(S(=O)(=O)C(F)(F)F)c2ccccc21 (stereo unspecified) | nt | nt | i | nt | nt | nt | nt | nt
O=C(NCc1ccc(Cl)cc1)C1CCCCN1S(=O)(=O)c1ccccc1 (stereo unspecified) | i | i | i | -9 | i | nt | nt | nt
Cc1ccc(/C(=N\O)c2oc3c(C)c4oc(=O)cc(C)c4cc3c2C)cc1 | 8* | -9.3* | i | -6 | i | 28%* | i | 44%*
O=C(Nc1cccc(-n2cnnn2)c1)c1ccc(OC(F)(F)F)cc1 | i | i | i | -9 | i | nt | nt | nt
Cc1noc(C)c1S(=O)(=O)Nc1ccc(O)c2c(=O)cc(-c3ccccc3Cl)oc12 | i | i | i | -3 | i | i | i | i
Cc1cc(C)c(C(=O)CC(=O)c2cccnc2)c(C)c1 | nt | nt | i | nt | nt | nt | nt | nt
CN(C)c1ccc(C2C3CCCc4ccccc4C3=NN2C)cc1 (stereo unspecified) | i | i | i | -10 | i | i | i | i
CCN(Cc1nc2ccccc2c(=O)[nH]1)C(=O)c1ccc(C)c(NC(=O)c2ccco2)c1 | nt | nt | i | nt | nt | nt | nt | nt
O=C(NCc1ccco1)c1cccc(NS(=O)(=O)c2cccc(F)c2)c1 | i | i | i | -6 | i | nt | nt | nt
O=C(Cc1cccc(NC(=O)C2CCN(C(=O)C3CC3)CC2)c1)Nc1cccc(C(=O)N2CCCCC2)c1 | nt | nt | i | nt | nt | nt | nt | nt
O=[N+]([O-])c1cc(S(=O)(=O)C(F)(F)F)ccc1N1CCN(c2ccccc2)CC1 | i | -8.3* | i | -2 | i | i | i | 35%*
O=C(CC1CCCC1)N1CCCC(Nc2ccc(F)cc2)C1 (stereo unspecified) | i | i | i | -10 | i | i | i | i
CCOCc1c(C(=O)NCc2ccccc2CN2CCCC2)oc2ccccc12 | nt | nt | i | nt | nt | nt | nt | nt
Cn1cccc1C(=O)NC1CCCCCC1 | nt | nt | i | nt | nt | nt | nt | nt
CC(C)(C)OC(=O)N(CCc1ccccc1)Cc1cccc(OCc2cccc(NC(=O)C3CC3)c2)c1 | nt | nt | i | nt | nt | nt | nt | nt
CC1(C)C(C=C(Cl)Cl)C1C(=O)N/N=C/c1ccccc1F (stereo unspecified) | i | -9.5* | i | -13 | i | i | i | 27%*
Cc1noc(C)c1CSc1nc2ccccc2c(=O)n1-c1ccc(F)cc1F | i | i | i | -7 | i | i | i | 25%*
CC(CC(=O)Nc1nnc(CC(C)(C)C)s1)c1ccccc1 (stereo unspecified) | i | i | i | -13 | i | nt | nt | nt
CCN1/C(=C/C=C/C=C/C=C/c2sc3ccccc3[n+]2CC)Sc2ccccc21 | i | i | i | -33 | i | nt | nt | nt
SMILES | KCNQ1 block | KCNK9 inh | KCNK3 inh | hERG protect | KCNQ1 pot | KCNK9 block conf | Kir2-1 spec | KCNK9 uninduced
CC(CN(C)Cc1ccccc1)OC(=O)c1ccccc1F (stereo unspecified) | i | i | i | -12 | i | nt | nt | nt
CC1(C)CCC(=O)N2CC[C@H]3c4cc5ccccc5nc4C[C@@H]1[C@H]32 | nt | nt | i | nt | nt | nt | nt | nt
CCc1ccc(-c2csc(NC(=O)C3=NN(c4ccccc4)C(=O)CC3)n2)cc1 | i | i | i | -16 | i | i | i | i
Cc1cc(-c2nn(-c3ccccc3F)cc2CN2CCN(c3ccccn3)CC2)c(C)s1 | i | i | i | -7 | i | i | i | i
Nc1cc(C(F)(F)F)ccc1OCC1CCCO1 (stereo unspecified) | i | i | i | -6 | i | nt | nt | nt
O=C(Cc1ccc([N+](=O)[O-])cc1)Nc1nccs1 | i | -20* | i | 1 | i | i | i | i
Cc1nn(-c2ccccc2)c(Cl)c1/C=N/Nc1ccc(S(=O)(=O)Nc2ccccc2C(=O)O)cc1[N+](=O)[O-] | i | i | i | -11 | i | i | i | i
CCCC(=O)Nc1ccc(Cl)c(NC(=O)C(C)(C)C)c1 | i | i | i | -5 | i | nt | nt | nt
COc1ccc2oc(=N)c(C(=O)Nc3cccc(C)c3C)cc2c1 | i | i | i | -10 | i | nt | nt | nt
Cc1ccc(-c2ccc(SCC(=O)c3ccccc3)nn2)cc1 | i | i | i | -7 | i | nt | nt | nt
Cc1cc(SCC(=O)N2CCC(c3noc4ccc(F)cc34)CC2)nc2ccccc12 | i | i | i | -12 | i | i | i | i
CC1Oc2cc3oc4c(O)c(O)ccc4c(=O)c3c(O)c2C1(C)C (stereo unspecified) | 10* | i | i | -17 | i | i | i | i
O=C(Cc1ccc(NC(=O)C2CCCN(C(=O)C3CC3)C2)cc1)Nc1cccc(C(=O)N2CCCCC2)c1 (stereo unspecified) | nt | nt | i | nt | nt | nt | nt | nt
CC(C)(C)n1nc2c(c1NC(=O)COc1ccc(Cl)cc1)CSC2 | i | -11* | i | -12 | i | 45%* | i | 50%*
Cc1cc(Cl)ccc1C(=O)C1CCCN(C(=O)c2n[nH]c3c2CCCC3)C1 (stereo unspecified) | i | i | i | -4 | i | i | i | i
O=C(N/N=C/c1cn(-c2ccccc2)nc1-c1ccc(F)cc1)c1ccc2c(c1)OCO2 | i | -10* | i | -24 | i | 55%* | i | i
CCN(C(=O)COC(=O)c1ccc(Cl)cc1N)C1CCCCC1 | i | i | i | -13 | i | i | i | i
CCOc1ccc(CCNC(=O)COC(=O)c2cccc(N(C)C)c2)cc1OCC | i | i | i | -17 | i | nt | nt | nt

High-throughput results: PubChem BioAssay, Johns Hopkins Ion Channel Center
